Bioassay records from PubChem BioAssay.
The list is not random: actives were taken first. Their share in the collection is about 3.7%.
TAAR1 ag – human TAAR1 agonists, primary screen, Fluo-8 calcium fluorescence, CHO RD-HGA16 cells; Trace amine-associated receptor 1 (Homo sapiens), Q96RJ0; vehicle wells 0%, saturating PEA agonist 100%; activation, % at 3 µM; 0.99% of 360,000 active; AID 624467, 2012;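 active = activation above the mean activation of all test compounds in the run plus 3 SD, cut at about 38% in these data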
Target sequence (Q96RJ0 whole entry, looked up): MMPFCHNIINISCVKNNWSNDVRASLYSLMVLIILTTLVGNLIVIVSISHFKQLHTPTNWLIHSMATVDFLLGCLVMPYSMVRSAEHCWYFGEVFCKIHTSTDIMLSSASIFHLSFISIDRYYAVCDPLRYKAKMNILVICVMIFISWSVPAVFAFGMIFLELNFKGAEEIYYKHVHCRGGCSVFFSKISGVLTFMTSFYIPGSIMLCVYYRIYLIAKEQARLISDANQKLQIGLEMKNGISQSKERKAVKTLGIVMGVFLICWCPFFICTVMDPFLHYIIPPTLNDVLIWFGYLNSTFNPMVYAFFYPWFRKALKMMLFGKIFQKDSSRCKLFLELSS
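Test system: RD-HGA16 (CHO) cells co-expressing Gα16 and hTAAR1 | Doses: Single dose, 3 µM | Schedule: 17-24 h seeding, 75 min 37 °C dye, 30 min RT | Evaluation: % activation from peak over basal fluorescence ratio, DMSO-to-PEA scaled | Technique: Kinetic Fluo-8 calcium fluorescence | Benchmarks: Low control DMSO, high control PEA (EC100)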
rCAG binder – binders of r(CAG) RNA repeats, primary screen, biochemical, fluorescence; r(CAG) RNA repeat, TO-PRO-1 dye displacement fluorescence; inhibition, % at 3 µM; 1.3% of 370,000 active; AID 651821, 2012;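 active = inhibition above the plate cutoff, the mean of all test compounds on that plate plus 3 SD, cut at about 35% in these data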;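 note: 0% = DMSO alone and 100% = 100 µM mitoxantrone as full dye displacement; higher means more dye released from RNA so lower well fluorescence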
NS3 helicase inh – inhibitors of HCV NS3 helicase, primary screen, biochemical, Cy5 molecular beacon fluorescence. Hepatitis C virus NS3 helicase. NS3 helicase DNA unwinding. inhibition, % at 10.9 µM. 0.56% of 290,000 active. AID 1800, 2009;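 active = inhibition above the mean of all tested compounds plus 3 SD, set per campaign, cut at about 35% in these data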;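 note: 0% = DMSO wells and 100% = thioflavine S control wells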
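Assay system – hepatitis C virus NS3 helicase domain fragment enzyme · Buffer or medium – MOPS pH 6.5, MgCl2, DTT, Tween20, BSA · Reagent – Cy5/quencher beacon DNA duplex and ATP to start · Compound – single 10.9 µM dose · Timing – 1 h at 25 °C · Technique – Cy5 beacon fluorescence read at start and 1 h · Measure – % inhibition of unwinding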
TAAR1 antagonist – human TAAR1 antagonists, primary screen, Fluo-8 calcium fluorescence, CHO RD-HGA16 cells; Trace amine-associated receptor 1 (Homo sapiens), Q96RJ0; antagonist; inhibition, % at 3 µM; 1.5% of 360,000 active; AID 624466, 2012;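 active = inhibition above a per-plate cutoff, the mean inhibition of test compounds on that plate plus 3 SD, cut at about 49% in these data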;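 note: 0% = DMSO plus EC80 beta-PEA response and 100% = DMSO alone without agonist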
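Test system: CHO RD-HGA16 cells bearing hTAAR1 | Reagent: β-PEA, EC80 | Compound dosing: 3 µM, single point | Schedule: Dye loading 75 min at 37 °C, then 30 min room temperature | Signal: Calcium fluorescence with Fluo-8 | Evaluation: Percent inhibition of PEA-evoked calcium signal, max/basal emission ratio | Control set: DMSO-only wells and EC80 β-PEA-stimulated wells | Repeats: Singlicate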
core dimer inh – inhibitors of HCV core protein dimerization, primary screen, biochemical, TR-FRET, high-throughput. TR-FRET GST/Flag-core106 dimerization, 1536-well. 0.33% of 300,000 active. inhibition, % at 5 µM. AID 1899, 2009;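 active = inhibition above the mean of all tested compounds plus 3 SD, set per screening campaign, cut at about 45% in these data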
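test system = GST/Flag-tagged HCV core106 proteins | probe or stimulus = Eu donor and XL665 acceptor anti-tag antibodies | times = compound-protein-antibody incubation 4 h at 22.5 °C | signal = TR-FRET, excitation 340 nm, emission 617 and 671 nm | measure = percent inhibition of core106 dimerization signal | controls = wells lacking GST-core106 and wells with excess unlabelled core106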
rCAG binder conf – small molecules binding CAG repeat RNA – biochemical, fluorescence, confirmation; AID 652065, 2013; r(CAG) RNA repeat, TO-PRO-1 dye displacement fluorescence; shares compounds with rCAG binder; inhibition, % at 3 µM; 70% of 4,300 active;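 active = inhibition above a per-plate cutoff, the mean inhibition of sample wells plus 3 SD, cut at about 35% in these data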;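 note: loss of TO-PRO-1 fluorescence as compound displaces dye from 1x1 AA loop RNA; 0% = DMSO only wells and 100% = 100 µM mitoxantrone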
dCAG dye counter – displacement of TO-PRO-1 from CAG DNA duplex, counter-screen for rCAG RNA repeat binder project, biochemical, fluorescence, TO-PRO-1 dye, d(CAG) DNA oligo; 94% of 4,300 active; shares compounds with rCAG binder; inhibition, % at 3 µM; d(CAG) DNA oligo TO-PRO-1 dye displacement;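 active = inhibition above its plate's cutoff, the mean test-well inhibition plus 3 SD, cut at about 4.8% in these data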;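 note: 0% = DNA dye mix with DMSO and 100% = 100 µM mitoxantrone; hits displace the dye from DNA and so lower well fluorescence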
DNA CAG DR – inhibitors of DNA CAG/GTC TO-PRO-1 complex, dose response, counter-screen for rCAG RNA repeat binder project, biochemical, fluorescence, TO-PRO-1 dye | shares compounds with rCAG binder | DNA CAG/GTC duplex TO-PRO-1 dye displacement fluorescence | IC50, µM | 20% of 250 active; in the data active = IC50 below about 10 µM
* hit, by the source's call; i = inactive; nt = no result given.

SMILES | TAAR1 ag | rCAG binder | NS3 helicase inh | TAAR1 antagonist | core dimer inh | rCAG binder conf | dCAG dye counter | others
N#Cc1c(-c2cccc(Br)c2)cc(-c2ccco2)[nH]c1=O | 4 | 51* | 19 | -4 | 22 | 45* | 16*
CC1=C(C(=O)Nc2ccccc2)C(c2ccc(C)o2)n2c(s/c(=C\c3ccco3)c2=O)=N1 (stereo not drawn) | 4 | 38* | 30 | -4 | nt | 12 | 7.1*
CCc1cccc(Nc2cc(C)n(-c3cccc(CC)c3)c(=O)c2)c1 | 2 | 2 | nt | -10 | nt | nt | nt
CC(C(=O)NC1CCCC1)N(Cc1ccco1)C(=O)c1snc(C(=O)NC2CCCC2)c1N (stereo not drawn) | 7 | -8 | -11 | 8 | -5 | nt | nt
O=C(N/N=C/c1ccc(-c2ccc(S(=O)(=O)Nc3ncccn3)cc2)o1)c1cc2ccccc2cc1O | 10 | 82* | 33 | -7 | -37 | 75* | 39*
O=C(OCc1cn(Cc2cccc(F)c2F)nn1)N1CCOCC1 | nt | 0 | nt | nt | nt | nt | nt
Oc1ccc(Cl)cc1C=Nc1ccccc1Br | 3 | -1 | 2 | -13 | 10 | nt | nt
COc1ccccc1/C=N/NC(=O)c1ccccc1NS(=O)(=O)c1ccc(C)cc1 | 10 | 39* | 6 | 8 | 14 | 45* | 14*
COc1ccc(S(=O)(=O)N2CCCCCC2)cc1NS(=O)(=O)c1cc(C(=O)O)cc(C)c1C | 4 | 47* | nt | 0 | nt | 17 | 5.9*
COC(=O)C1=C(C)N(Cc2cccc(C(F)(F)F)c2)C(=NCc2cc(OC)c(OC)c(OC)c2)NC1c1ccc(Cl)cc1 (stereo not drawn) | 31 | 5 | nt | 35 | nt | nt | nt
O=C(N[C@@H](Cc1c[nH]c2ccccc12)C(=O)O)C1CCN(S(=O)(=O)c2ccc(Cl)cc2)CC1 | 1 | 35* | -8 | -6 | 6 | 29 | 8.2*
Cc1ccc(S(=O)(=O)N2[C@@H](c3ccc(Br)cc3)C(C(=O)O)=C[C@H]2C(C)(C)C)cc1 | 1 | 47* | nt | 9 | nt | 54* | 16*
Cc1ccccc1-c1nc2ccccc2c(=O)o1 | 3 | 4 | nt | -5 | nt | nt | nt
Cc1cc(C)c2nc(NNC(=O)c3ccc(S(=O)(=O)N4CC(C)CC(C)C4)cc3)sc2c1 (stereo not drawn) | 0 | 43* | 8 | -8 | 38 | 49* | 24*
CCN=C1NC(c2ccccc2C(F)(F)F)C(C(=O)OC)=C(C)N1Cc1ccc(C(F)(F)F)cc1 (stereo not drawn) | 12 | 4 | nt | 10 | nt | nt | nt
CC(/C=C1\SC(=S)N(CC(=O)O)C1=O)=C\c1ccccc1 | -3 | 8 | 18 | -1 | 16 | nt | nt
CC(=O)NS(=O)(=O)c1cccnc1Nc1ccc(Cl)c(Cl)c1 | 0 | 37* | 10 | -4 | 3 | 38* | 14*
CCOc1ccc([C@@H]2CC=C(C(=O)O)[C@H](c3ccc(Cl)cc3)N2S(=O)(=O)c2ccc(C)cc2)cc1 | 0 | 59* | nt | 12 | 23 | 74* | 37*
CCOc1cc(/C=N/N=C2/NC(=O)C(CC(=O)O)S2)ccc1OS(=O)(=O)c1ccc(C)cc1 (stereo not drawn) | 4 | 56* | 23 | -9 | nt | 36* | 9.7*
OCCCc1nc2n(n1)C(c1cccs1)C=C(c1ccc(Br)cc1)N2 (stereo not drawn) | nt | nt | 2 | nt | 3 | nt | nt
O=C(O)c1cccc(NC(=O)c2cn(-c3ccccc3)nc2-c2cccc(Br)c2)c1 | 4 | 87* | 1 | 36 | 15 | 82* | 50*
